In data set [1] the test system is HeLa. Description: Inhibition of colony formation in human HeLa cells assessed as reduction in number of colonies at one third of GI50 concentration measured after 7 days by crystal violet staining based analysis. The format is functional, cell-based. To be noted: time 7.0 day. The gist of the method:
(§1)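 HeLa and SW1573 seeded at 400 cells/well, dosed next day at GI50/3 and GI50 for the given line. Exposed seven days, fixed in methanol, stained with 0.5% w/v crystal violet. Colonies counted by automatic image segmentation.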

The test system of data set [2] is HeLa. The experiment in a line: Induction of morphological changes in human HeLa cells assessed as membrane rupture at 20 uM measured after 12 hrs by imaging based analysis. The format is functional, cell-based. Summed up:
(§2)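 HeLa and SW1573 seeded at 100,000 cells/dish. After 24 h, medium switched to phenol-red-free RPMI 1640 and 20 μM added. Label-free holotomographic 3D live imaging of a 236 × 236 μm field, 10–20 cells initially, every 3 min for 15 h. Average dry mass density measured per cell at each cycle; morphology scored against untreated cells.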

For a further data set, the system named is A549. The experiment in a line: Growth inhibition of human A549 cells measured after 48 hrs by SRB colorimetric assay. The format is functional. Summed up:
(§3)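 NCI-based protocol with sulforhodamine B read-out. Seeded 2500 (A549, HBL-100, HeLa, SW1573), 5000 (T-47D, WiDr, SW1573/P-gp) or 7000 (BJ-hTERT) cells/well. Exposed 48 h to serial decimal dilutions, 0.001–100 μM, from 40 mM DMSO stock. GI50 by NCI formulas; mean of three or more experiments ± SD.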

Data set [3] can be described thus: Resistance factor, ratio of GI50 for growth inhibition of human SW1573 cells overexpressing P-glycoprotein measured after 48 hrs in absence of verapamil to GI50 for growth inhibition of human SW1573 cells measured after 48 hrs in absence of verapamil. Format: functional. The gist of the method: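 Resistance factor: GI50 in P-gp-overexpressing SW1573 divided by GI50 in parental SW1573, each from 48 h SRB growth-inhibition assay without verapamil. Values are means of three or more independent experiments.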

Data set [4] has as its system SW1573. The experiment in a line: Inhibition of colony formation in human SW1573 cells assessed as reduction in colony size at GI50 concentration measured after 7 days by crystal violet staining based analysis. The format is functional, cell-based. To be noted: time 7.0 day. Summed up:
as §1

The subject of data set [5] is BV-2. The experiment in a line: Antiinflammatory activity in mouse BV-2 cells assessed as restoration of […] expression level at 10 uM incubated for 24 hrs with LPS stimulation by qRT-PCR analysis. Format: functional, cell-based. Summed up:
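Bv.2 microglia stimulated with LPS 200 ng/mL with or without compound at 10 μM for 24 h. Arg1 mRNA measured by qRT-PCR, Actinb as housekeeping gene, 2^-ΔΔCT method, fold change relative to basal. n ≥ 4 independent experiments in triplicate.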

Data set [6] has as its system SW1573. Description: Growth inhibition of human SW1573 cells measured after 48 hrs by SRB colorimetric assay. Format: functional. The gist of the method: as §3
In data set [7] the test system is HeLa. Description: Induction of morphological changes in human HeLa cells assessed as increase in average dry mass density at 20 uM measured after 15 hrs by imaging based analysis. The format is functional, cell-based. The gist of the method: as §2
Data set [8] addresses Mitogen-activated protein kinase 14 (Mus musculus) (UniProt P47811). Description: Inhibition of LPS-stimulated p38 alpha phosphorylation in mouse BV-2 cells at 10 uM measured after 30 mins by Western blot analysis. The format is cell-based. The gist of the method: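 Bv.2 cells exposed with or without LPS for 15–90 min. Protein extracts run on SDS-PAGE, blotted to PVDF, probed with anti-phospho-p38α MAPK and anti-total p38α MAPK (1:1000), ECL detection. Quantified by densitometry, mean ± SEM, n = 3.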

Data set [9] concerns HeLa. The experiment in a line: Inhibition of colony formation in human HeLa cells assessed as reduction in number of colonies at GI50 concentration measured after 7 days by crystal violet staining based analysis. The format is functional, cell-based. To be noted: time 7.0 day. The gist of the method:
as §1

Another data set has as its system T47D. Description: Growth inhibition of human T47D cells measured after 48 hrs by SRB colorimetric assay. Format: functional. The gist of the method:
as §3

Data set [10] concerns SW1573. Description: Inhibition of colony formation in human SW1573 cells assessed as reduction in colony size at one third of GI50 concentration measured after 7 days by crystal violet staining based analysis. Conditions: time 7.0 day. The format is functional, cell-based. Summed up:
as §1

For data set [11], the system named is HeLa. The experiment in a line: Induction of morphological changes in human HeLa cells assessed as production of filmy bubbles at 20 uM measured after 12 hrs by imaging based analysis. The format is functional, cell-based. Summed up: as §2
Data set [12] deals with HeLa. Description: Induction of morphological changes in human HeLa cells assessed as formation of apoptotic bodies at 20 uM measured after 5 hrs by microscopy based analysis. The format is functional, cell-based. The gist of the method: as §2
In data set [13] the test system is BV-2. The experiment in a line: Cytotoxicity against mouse BV-2 cells at 10 uM measured after 24 hr by crystal violet staining based analysis. Format: toxicity, cell-based. Conditions: bv-2, 24 h. The gist of the method: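 Bv.2 cells grown to 70% confluence, exposed 24 h in serum-free medium to 0.1, 1.0, 10 and 25 μM. Fixed with 1% glutaraldehyde, stained with 0.1% crystal violet, dye released in 10% acetic acid, absorbance 590 nm. Mean ± SEM, n ≥ 3 independent experiments.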

Data set [14] relates to SW1573. Description: Induction of morphological changes in human SW1573 cells assessed as decrease in cell volume at 20 uM measured after 5 hrs by microscopy based analysis. The format is functional. The gist of the method:
as §2

The source made the active and inactive calls. The calls are words filed in the database; no cut-off is given here.

Chain of Mitogen-activated protein kinase 14 (Mus musculus) (P47811 whole entry): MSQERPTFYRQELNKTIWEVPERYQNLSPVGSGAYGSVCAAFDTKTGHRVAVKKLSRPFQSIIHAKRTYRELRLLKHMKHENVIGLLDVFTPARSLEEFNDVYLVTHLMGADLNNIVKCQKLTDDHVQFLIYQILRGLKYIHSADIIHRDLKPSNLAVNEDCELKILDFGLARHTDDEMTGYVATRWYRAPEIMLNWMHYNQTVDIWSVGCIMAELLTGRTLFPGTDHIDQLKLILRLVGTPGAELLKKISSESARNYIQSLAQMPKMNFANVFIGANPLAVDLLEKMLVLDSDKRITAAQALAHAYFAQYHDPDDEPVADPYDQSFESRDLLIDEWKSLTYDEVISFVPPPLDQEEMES

In the case of `CCCCCCCCCCCCS(=O)(=O)[C@@H]1[C@H](F)[C@@H](O)[C@H](O)[C@H]2COC(=O)N21`, the inhibition entry in the data set with HeLa [1], in the data set with SW1573 [4], with HeLa [9] and in the data set with SW1573 [10] was “Active” each time. Further, the outcome in the data set with HeLa [2], with BV-2 [5], with HeLa [7], in the data set on HeLa [11], with HeLa [12] and in the data set on SW1573 [14] was Active. Also, the figures for the GI50 with A549, in the data set with SW1573 [6] and in the data set with T47D were 4.6 µM, 9.1 µM and 18 µM, respectively. Moreover, the RatioGI50 in data set [3] turned out to be 1.6. The inhibition entry in data set [8] was “inactive”. Also, in the data set with BV-2 [13], the Activity entry was “Non-Toxic”.

(Values after ChEMBL document CHEMBL5321236, “Fluoro-labelled sp2-iminoglycolipids with immunomodulatory properties” (Eur J Med Chem, 2023).)
